Test results from ChEMBL document CHEMBL1147848, “1-(5-Carboxy- and 5-carbamoylindol-1-yl)propan-2-ones as inhibitors of human cytosolic phospholipase A2alpha: bioisosteric replacement of the carboxylic acid and carboxamide moiety” (Bioorg Med Chem, 2007).
Activity calls are given as the source filed them. The rule behind the calls is not given here.

Molecular target: T1, Cytosolic phospholipase A2 (Homo sapiens, UniProt P47712)
T1 sequence (P47712 whole entry): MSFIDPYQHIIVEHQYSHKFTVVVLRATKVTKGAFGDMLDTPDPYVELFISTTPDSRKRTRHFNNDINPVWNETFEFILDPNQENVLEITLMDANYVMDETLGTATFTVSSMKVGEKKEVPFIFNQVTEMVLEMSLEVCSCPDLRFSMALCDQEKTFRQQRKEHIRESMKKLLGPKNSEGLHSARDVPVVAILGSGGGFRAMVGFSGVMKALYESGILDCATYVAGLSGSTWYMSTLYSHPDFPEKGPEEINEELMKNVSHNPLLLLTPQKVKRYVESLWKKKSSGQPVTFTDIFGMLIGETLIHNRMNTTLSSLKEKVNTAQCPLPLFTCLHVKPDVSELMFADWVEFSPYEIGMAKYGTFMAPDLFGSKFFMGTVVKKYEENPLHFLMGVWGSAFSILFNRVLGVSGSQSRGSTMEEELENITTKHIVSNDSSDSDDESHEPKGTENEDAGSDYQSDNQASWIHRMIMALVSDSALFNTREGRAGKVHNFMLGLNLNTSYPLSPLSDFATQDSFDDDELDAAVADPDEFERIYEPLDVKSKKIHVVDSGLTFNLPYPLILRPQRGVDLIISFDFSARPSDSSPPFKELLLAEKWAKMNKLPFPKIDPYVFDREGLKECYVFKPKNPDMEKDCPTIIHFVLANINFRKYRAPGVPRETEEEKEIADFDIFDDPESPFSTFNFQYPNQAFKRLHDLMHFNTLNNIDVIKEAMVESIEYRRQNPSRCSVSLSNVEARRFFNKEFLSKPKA
Test: Inhibition of human platelet cPLA2-alpha assessed as arachidonic acid release by vesicle assay
How it was run: (§1)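 cPLA2α isolated from human platelets. Highest test concentration 10 µM, kept low to limit inhibitor mole fraction in the interface. Incubated 60 min. Released arachidonic acid is cleaned up by solid-phase extraction, then quantified by reversed-phase HPLC with UV detection at 200 nm.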

Row | SMILES | IC50 [nM]
1 | CCCCCCCCc1ccc(OCC(=O)Cn2cc(C(=O)OC)c3cc(C(=O)O)ccc32)cc1 | 5
2 | CCCCC/C=C\C/C=C\C/C=C\C/C=C\CCCC(=O)C(F)(F)F [ARACHIDONYL TRIFLUOROMETHYLKETONE] | 2300
3 | CCCCCCCCc1ccc(OCC(=O)Cn2ccc3cc(S(N)(=O)=O)ccc32)cc1 | 390
4 | CCCCCCCCc1ccc(OCC(=O)Cn2ccc3cc(S(=O)(=O)N(C)C)ccc32)cc1 | 500
5 | CCCCCCCCc1ccc(OCC(=O)Cn2ccc3cc(C(=O)N(C)C)ccc32)cc1 | 840
6 | CCCCCCCCc1ccc(OCC(=O)Cn2ccc3cc(S(=O)(=O)NC)ccc32)cc1 | 310
7 | CCCCCCCCc1ccc(OCC(=O)Cn2ccc3cc(-c4noc(=O)[nH]4)ccc32)cc1 | 3500
8 | CCCCCCCCc1ccc(OCC(=O)Cn2ccc3cc(-c4nnn[nH]4)ccc32)cc1 | 1100
9 | CCCCCCCCc1ccc(OCC(=O)Cn2ccc3cc(C(=O)NC)ccc32)cc1 | 370
10 | CCCCCCCCc1ccc(OCC(=O)Cn2ccc3cc(C(=O)N4CCOCC4)ccc32)cc1 | 500

Molecular target: T2, Cytosolic phospholipase A2 (Homo sapiens) (UniProt P47712)
T2 sequence (whole entry): T1 sequence (P47712 whole entry)
Test: Inhibition of human platelet cPLA2-alpha assessed as arachidonic acid release at 10 uM by vesicle assay
How it was run: as §1

Row | SMILES | Activity | inhibition [%]
11 | CCCCCCCCc1ccc(OCC(=O)Cn2ccc3cc(-c4nc(Cc5ccccc5)no4)ccc32)cc1 | inactive | 
12 | CCCCCCCCc1ccc(OCC(=O)Cn2ccc3cc(-c4nc(CC)no4)ccc32)cc1 | inactive | 
13 | CCCCCCCCc1ccc(OCC(=O)Cn2ccc3cc(/C=C4\SC(=O)NC4=O)ccc32)cc1 |  | 29
